Our source for the IC50 values is ChEMBL document CHEMBL2163321 (J Med Chem, 2012).

Molecules are shown by their SMILES. Some results are limits rather than exact numbers.

One experiment addresses Egl nine homolog 1 (Homo sapiens, UniProt Q9GZT9). The experiment can be described thus: Inhibition of human PHD2 expressed in Escherichia coli by AlphaScreen assay.
Experiment [1] deals with Hypoxia-inducible factor 1-alpha inhibitor (Homo sapiens, UniProt Q9NWT6). The experiment can be described thus: Inhibition of human FIH expressed in Escherichia coli by MALDI assay.
Sequence of Hypoxia-inducible factor 1-alpha inhibitor (Q9NWT6 whole entry, the tested form may be a part): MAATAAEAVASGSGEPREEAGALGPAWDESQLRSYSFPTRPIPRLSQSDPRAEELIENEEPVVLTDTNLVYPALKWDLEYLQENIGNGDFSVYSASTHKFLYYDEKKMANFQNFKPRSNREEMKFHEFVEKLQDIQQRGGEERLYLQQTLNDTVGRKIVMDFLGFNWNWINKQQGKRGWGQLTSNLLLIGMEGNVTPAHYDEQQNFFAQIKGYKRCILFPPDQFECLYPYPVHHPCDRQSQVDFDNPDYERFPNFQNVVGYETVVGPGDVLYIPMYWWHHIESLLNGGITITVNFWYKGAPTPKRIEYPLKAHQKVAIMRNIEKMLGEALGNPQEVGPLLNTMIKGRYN
Experiment [2] has as its target Lysine-specific demethylase 5C (Homo sapiens, UniProt P41229). Kind of experiment: Inhibition of human KDM5C catalytic domain expressed in Sf9 cells using methyl lysine peptide substrate by AlphaScreen assay. The gist of the method:
(§1)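 AlphaScreen read-out: immunodetection of the lysine methylation state of the biotinylated histone peptide product, captured on streptavidin and Protein A conjugated beads. Reactions were run in the linear range with 2OG near or below its Km.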
For orientation: Alpha assays give light when donor and acceptor beads are brought close together.

A short description of experiment [3]: Inhibition of human KDM3A catalytic domain expressed in Sf9 cells methyl lysine peptide substrate by AlphaScreen assay. The gist of the method:
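AlphaScreen activity assay run within the linear range of the reaction. It immunodetects the lysine methylation state of a biotin-conjugated histone peptide product, using Streptavidin- and Protein A-conjugated beads.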

The target in experiment [4] is Lysine-specific demethylase 6B (Homo sapiens, UniProt O15054). Kind of experiment: Inhibition of human KDM6B catalytic domain expressed in Escherichia coli using methyl lysine peptide substrate by AlphaScreen assay. The gist of the method: as §1
Sequence of Lysine-specific demethylase 6B (O15054 whole entry, the tested form may be a part): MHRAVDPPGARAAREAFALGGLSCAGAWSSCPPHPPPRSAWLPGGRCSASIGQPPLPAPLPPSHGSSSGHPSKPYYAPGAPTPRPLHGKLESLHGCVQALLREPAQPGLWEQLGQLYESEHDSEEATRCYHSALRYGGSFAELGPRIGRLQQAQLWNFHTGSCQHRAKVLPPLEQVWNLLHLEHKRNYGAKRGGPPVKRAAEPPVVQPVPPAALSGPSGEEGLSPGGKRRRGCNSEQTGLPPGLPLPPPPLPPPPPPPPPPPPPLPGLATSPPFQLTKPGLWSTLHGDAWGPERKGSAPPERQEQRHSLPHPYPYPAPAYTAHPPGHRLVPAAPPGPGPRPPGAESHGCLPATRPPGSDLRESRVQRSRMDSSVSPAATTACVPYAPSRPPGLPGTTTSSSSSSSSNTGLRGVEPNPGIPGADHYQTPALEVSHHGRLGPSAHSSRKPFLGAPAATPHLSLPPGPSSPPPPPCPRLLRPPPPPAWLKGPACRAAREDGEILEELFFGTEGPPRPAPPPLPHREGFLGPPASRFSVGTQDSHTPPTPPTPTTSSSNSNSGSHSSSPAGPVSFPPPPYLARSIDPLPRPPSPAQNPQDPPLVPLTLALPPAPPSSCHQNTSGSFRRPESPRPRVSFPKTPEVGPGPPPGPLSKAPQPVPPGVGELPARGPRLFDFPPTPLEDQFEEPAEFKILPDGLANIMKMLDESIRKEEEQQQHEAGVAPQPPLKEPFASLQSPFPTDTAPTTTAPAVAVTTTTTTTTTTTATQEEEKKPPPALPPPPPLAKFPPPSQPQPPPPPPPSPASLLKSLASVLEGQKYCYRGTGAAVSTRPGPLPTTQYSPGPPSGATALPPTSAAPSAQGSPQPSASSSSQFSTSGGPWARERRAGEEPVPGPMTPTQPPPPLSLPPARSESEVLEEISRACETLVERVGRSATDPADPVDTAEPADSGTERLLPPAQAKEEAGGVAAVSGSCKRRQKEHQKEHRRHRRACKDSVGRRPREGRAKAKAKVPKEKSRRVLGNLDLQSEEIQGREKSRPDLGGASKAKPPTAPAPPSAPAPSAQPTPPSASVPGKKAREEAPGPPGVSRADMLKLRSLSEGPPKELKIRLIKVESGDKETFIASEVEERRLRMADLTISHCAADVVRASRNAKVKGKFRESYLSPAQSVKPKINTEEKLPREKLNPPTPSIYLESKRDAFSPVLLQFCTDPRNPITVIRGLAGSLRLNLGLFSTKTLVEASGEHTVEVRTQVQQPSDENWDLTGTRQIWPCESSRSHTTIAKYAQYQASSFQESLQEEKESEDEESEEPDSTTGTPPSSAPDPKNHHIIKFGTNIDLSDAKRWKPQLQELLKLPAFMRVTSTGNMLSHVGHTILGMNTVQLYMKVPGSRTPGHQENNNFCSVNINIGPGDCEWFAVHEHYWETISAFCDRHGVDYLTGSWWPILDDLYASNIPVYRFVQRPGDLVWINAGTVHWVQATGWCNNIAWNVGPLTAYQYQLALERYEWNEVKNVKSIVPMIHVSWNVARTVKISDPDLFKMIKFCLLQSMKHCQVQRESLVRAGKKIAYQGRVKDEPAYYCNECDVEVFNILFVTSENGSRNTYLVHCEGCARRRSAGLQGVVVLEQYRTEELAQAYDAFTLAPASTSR
In experiment [5] the target is T1, Gamma-butyrobetaine dioxygenase (Homo sapiens, UniProt O75936).
T1 sequence (O75936 whole entry): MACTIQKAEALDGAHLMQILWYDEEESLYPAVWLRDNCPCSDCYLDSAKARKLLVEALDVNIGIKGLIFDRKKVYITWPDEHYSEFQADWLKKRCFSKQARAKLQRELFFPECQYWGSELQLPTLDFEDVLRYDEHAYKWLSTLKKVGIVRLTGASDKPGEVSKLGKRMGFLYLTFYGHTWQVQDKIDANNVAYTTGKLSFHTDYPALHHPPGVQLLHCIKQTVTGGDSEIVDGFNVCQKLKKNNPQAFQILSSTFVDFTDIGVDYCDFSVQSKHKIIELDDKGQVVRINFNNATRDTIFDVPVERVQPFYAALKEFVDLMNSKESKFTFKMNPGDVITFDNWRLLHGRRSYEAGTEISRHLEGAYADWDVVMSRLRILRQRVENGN
The experiment can be described thus: Inhibition of human BBOX1 by fluorescence based assay.

In experiment [6] the target is T2, Lysine-specific demethylase 7A (Homo sapiens, UniProt Q6ZMT4).
T2 sequence (Q6ZMT4 whole entry): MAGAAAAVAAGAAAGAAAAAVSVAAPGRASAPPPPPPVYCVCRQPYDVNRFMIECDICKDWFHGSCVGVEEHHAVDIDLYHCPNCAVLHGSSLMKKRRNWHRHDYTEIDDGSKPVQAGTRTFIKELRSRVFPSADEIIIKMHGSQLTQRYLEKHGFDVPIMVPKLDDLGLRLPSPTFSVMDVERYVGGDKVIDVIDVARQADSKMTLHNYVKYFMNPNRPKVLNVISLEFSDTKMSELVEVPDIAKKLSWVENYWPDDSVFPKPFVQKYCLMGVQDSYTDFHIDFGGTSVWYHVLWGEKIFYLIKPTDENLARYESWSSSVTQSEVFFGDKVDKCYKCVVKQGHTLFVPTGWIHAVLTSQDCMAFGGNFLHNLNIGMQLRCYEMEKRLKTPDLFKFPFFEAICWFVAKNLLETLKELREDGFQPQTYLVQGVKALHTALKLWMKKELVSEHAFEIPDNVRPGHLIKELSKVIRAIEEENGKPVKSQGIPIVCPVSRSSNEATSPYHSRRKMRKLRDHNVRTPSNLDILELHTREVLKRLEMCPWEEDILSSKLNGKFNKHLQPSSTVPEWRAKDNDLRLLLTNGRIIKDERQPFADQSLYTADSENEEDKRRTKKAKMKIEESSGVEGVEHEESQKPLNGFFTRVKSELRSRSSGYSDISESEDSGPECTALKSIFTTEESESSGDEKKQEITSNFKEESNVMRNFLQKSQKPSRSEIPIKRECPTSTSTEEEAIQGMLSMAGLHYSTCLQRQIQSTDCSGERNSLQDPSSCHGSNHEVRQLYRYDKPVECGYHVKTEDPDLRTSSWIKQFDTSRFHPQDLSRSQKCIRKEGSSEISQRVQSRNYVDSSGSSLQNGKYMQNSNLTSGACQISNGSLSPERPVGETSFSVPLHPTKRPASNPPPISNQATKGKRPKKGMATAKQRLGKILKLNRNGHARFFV
Kind of experiment: Inhibition of human KDM7A catalytic domain expressed in Escherichia coli by MALDI assay.

Experiment [7] addresses T3, Lysine-specific demethylase 4E (Homo sapiens, UniProt B2RXH2).
T3 sequence (B2RXH2 whole entry): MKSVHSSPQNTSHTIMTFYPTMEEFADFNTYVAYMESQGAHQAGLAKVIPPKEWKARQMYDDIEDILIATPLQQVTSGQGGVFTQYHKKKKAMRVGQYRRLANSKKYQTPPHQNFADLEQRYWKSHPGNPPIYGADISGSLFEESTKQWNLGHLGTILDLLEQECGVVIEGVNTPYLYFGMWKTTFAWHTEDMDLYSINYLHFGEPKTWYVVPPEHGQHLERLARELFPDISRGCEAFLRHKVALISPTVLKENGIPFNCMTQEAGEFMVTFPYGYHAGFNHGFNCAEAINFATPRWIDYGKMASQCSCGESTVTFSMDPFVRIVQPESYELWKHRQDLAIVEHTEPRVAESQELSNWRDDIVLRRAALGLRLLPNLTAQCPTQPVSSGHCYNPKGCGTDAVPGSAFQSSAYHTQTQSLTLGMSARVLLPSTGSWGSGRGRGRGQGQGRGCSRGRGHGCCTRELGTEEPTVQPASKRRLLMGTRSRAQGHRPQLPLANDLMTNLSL
The experiment can be described thus: Inhibition of human KDM4E expressed in Escherichia coli using methyl lysine peptide substrate by AlphaScreen assay. Put shortly: as §1

For experiment [8], the target named is T4, Lysine-specific demethylase 2A (Homo sapiens, UniProt Q9Y2K7).
T4 sequence (Q9Y2K7 whole entry): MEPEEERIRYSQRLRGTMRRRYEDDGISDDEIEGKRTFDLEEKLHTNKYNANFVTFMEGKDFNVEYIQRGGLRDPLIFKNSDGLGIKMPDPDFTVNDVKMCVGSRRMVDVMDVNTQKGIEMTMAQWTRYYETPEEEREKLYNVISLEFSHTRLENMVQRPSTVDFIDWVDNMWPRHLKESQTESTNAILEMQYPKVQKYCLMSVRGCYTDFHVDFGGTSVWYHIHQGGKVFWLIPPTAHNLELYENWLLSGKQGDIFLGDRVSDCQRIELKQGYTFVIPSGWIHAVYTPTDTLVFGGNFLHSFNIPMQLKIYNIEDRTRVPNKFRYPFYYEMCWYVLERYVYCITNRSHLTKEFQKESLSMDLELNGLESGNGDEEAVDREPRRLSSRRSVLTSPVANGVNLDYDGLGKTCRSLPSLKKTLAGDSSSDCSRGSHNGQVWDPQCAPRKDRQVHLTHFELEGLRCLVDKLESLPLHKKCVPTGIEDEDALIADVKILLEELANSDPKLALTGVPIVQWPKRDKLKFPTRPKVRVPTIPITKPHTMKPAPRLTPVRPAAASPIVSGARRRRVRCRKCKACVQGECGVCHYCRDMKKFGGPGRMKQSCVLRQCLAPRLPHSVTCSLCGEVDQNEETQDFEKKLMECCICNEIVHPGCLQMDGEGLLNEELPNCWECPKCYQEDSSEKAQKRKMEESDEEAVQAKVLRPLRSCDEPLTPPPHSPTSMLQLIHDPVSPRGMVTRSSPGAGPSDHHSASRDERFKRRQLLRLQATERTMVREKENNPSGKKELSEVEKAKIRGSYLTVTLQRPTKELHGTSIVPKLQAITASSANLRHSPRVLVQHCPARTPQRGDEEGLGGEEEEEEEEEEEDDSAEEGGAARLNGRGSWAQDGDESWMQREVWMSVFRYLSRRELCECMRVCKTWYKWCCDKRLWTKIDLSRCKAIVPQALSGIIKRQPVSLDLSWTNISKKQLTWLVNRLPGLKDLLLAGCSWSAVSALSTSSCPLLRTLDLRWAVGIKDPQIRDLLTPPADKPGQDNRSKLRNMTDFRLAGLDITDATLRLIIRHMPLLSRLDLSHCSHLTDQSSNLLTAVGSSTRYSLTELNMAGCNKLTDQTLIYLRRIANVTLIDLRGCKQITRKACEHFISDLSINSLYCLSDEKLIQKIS
Kind of experiment: Inhibition of human KDM2A expressed in Escherichia coli using methyl lysine peptide substrate by AlphaScreen assay.

Experiment [9] has as its target Histone lysine demethylase PHF8 (Homo sapiens, UniProt Q9UPP1). The experiment can be described thus: Inhibition of human PHF8 expressed in Escherichia coli using methyl lysine peptide substrate by AlphaScreen assay.

Sequence of Egl nine homolog 1 (Q9GZT9 whole entry): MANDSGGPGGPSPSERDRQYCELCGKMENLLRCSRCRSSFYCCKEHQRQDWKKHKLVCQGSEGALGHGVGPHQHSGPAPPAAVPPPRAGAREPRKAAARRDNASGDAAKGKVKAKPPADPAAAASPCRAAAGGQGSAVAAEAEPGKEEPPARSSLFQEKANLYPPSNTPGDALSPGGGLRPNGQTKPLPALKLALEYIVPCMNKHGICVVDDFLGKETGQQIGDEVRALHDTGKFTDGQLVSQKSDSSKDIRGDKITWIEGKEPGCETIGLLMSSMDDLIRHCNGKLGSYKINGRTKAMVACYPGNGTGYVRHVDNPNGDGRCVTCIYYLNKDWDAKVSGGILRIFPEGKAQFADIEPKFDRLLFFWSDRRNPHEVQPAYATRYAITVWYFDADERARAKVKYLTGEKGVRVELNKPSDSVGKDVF
Sequence of Lysine-specific demethylase 5C (P41229 whole entry, the tested form may be a part): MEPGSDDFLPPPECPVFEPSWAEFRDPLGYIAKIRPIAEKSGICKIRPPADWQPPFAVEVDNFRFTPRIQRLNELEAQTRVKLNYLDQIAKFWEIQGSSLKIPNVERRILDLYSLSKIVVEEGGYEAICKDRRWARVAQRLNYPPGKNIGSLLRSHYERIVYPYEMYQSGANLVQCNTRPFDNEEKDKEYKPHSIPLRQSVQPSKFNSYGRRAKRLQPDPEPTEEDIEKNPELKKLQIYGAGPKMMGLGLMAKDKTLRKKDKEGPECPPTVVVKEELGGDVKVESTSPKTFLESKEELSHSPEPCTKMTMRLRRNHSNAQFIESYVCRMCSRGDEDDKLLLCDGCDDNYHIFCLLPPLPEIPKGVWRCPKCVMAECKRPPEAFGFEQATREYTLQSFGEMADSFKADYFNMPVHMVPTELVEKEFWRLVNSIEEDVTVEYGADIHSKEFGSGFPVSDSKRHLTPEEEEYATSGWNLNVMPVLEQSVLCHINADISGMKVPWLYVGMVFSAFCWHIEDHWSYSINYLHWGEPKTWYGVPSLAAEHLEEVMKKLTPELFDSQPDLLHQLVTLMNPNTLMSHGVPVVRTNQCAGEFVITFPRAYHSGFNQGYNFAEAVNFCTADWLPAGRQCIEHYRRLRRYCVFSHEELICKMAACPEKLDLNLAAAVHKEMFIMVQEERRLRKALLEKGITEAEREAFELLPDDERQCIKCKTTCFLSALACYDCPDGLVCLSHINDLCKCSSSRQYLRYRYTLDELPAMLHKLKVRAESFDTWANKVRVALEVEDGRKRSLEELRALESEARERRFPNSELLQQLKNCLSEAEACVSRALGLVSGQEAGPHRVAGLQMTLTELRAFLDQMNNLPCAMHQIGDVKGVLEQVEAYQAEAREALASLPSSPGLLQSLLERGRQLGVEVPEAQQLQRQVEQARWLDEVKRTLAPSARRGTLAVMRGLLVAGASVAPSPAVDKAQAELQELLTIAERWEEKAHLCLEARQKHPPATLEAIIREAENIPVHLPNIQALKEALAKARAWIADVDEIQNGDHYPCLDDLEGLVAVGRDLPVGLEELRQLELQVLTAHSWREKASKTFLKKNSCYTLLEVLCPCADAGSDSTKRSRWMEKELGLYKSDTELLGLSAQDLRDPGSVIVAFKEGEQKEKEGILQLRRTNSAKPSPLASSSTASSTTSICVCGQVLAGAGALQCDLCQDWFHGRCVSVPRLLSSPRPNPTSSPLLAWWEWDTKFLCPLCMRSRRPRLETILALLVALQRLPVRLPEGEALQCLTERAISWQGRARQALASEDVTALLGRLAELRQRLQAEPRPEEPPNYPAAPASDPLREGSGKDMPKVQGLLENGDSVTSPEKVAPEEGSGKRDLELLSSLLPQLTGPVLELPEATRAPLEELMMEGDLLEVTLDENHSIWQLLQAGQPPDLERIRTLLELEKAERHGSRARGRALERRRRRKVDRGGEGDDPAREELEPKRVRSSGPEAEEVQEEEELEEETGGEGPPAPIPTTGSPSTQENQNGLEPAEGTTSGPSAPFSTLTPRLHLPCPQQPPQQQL
Sequence of Histone lysine demethylase PHF8 (Q9UPP1 whole entry): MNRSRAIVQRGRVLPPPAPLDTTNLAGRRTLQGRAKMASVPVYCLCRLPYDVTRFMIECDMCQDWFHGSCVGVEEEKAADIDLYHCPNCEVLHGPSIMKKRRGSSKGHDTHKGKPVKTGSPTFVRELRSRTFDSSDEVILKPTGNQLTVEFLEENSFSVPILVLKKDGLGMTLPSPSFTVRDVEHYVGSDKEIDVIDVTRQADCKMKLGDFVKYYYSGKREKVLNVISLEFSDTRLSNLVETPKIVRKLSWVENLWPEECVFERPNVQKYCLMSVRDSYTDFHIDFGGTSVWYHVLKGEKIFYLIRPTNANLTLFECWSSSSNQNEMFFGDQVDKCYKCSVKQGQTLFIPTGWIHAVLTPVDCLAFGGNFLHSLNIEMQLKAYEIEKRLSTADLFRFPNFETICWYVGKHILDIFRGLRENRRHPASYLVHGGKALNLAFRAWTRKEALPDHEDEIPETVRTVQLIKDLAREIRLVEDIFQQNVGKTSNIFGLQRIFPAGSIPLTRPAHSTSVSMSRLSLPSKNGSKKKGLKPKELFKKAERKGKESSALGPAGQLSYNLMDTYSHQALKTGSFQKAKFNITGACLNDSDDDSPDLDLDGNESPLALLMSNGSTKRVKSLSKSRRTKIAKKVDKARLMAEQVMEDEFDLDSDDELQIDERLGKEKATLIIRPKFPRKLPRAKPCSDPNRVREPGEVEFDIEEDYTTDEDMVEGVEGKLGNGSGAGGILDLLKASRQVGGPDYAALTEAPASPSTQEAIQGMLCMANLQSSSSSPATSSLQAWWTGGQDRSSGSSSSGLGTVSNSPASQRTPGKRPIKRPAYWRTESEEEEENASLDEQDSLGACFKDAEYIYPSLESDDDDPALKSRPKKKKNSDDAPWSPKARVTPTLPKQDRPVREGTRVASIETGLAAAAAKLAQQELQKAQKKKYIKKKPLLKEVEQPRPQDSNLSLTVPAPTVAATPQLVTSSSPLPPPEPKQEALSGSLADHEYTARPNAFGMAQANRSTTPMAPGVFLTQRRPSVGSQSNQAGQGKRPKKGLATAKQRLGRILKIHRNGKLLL

Broadly, the IC50 is the point on the concentration scale where inhibition reaches its midpoint. The low end stands for greater potency, the high end for weaker potency. On to `CN(C)NC(=O)CCC(=O)O`, for which the IC50 was above 100 µM against Egl nine homolog 1; above 100 µM in experiment [1]; above 100 µM in experiment [2]; 127 µM in [3]; above 100 µM in [4]; above 100 µM in experiment [5]. The IC50 in [6] is 2.1 µM; in experiment [7], above 100 µM.

For the compound `C[N+](C)(C)NC(=O)CCC(=O)O`, the IC50 is above 100 µM against Egl nine homolog 1; 63 µM in experiment [8]; above 100 µM in [1]; above 100 µM in experiment [2]; above 100 µM in experiment [3]; above 100 µM in experiment [4]. In addition, the half-inhibitory concentration (IC50) in [5] is above 100 µM; in experiment [9] it was 35 µM; in experiment [7], above 100 µM.

As for `CNNC(=O)CCC(=O)O`, the IC50 against Egl nine homolog 1 is 14.2 µM; in experiment [8] it was 0.37 µM; in experiment [1] it was above 100 µM; in [2], 1.1 µM; in experiment [3], above 100 µM; in [4], above 100 µM. The IC50 in [5] is above 100 µM; in experiment [9], 3.4 µM; in experiment [7] it was 4.3 µM.

Turning to `NNC(=O)CCC(=O)O`, the concentration for half-maximal inhibition (IC50) at Egl nine homolog 1 is above 100 µM; in experiment [8], 0.25 µM; in experiment [1], above 100 µM; in [2] it was 0.48 µM; in experiment [3], above 100 µM; in experiment [4] it was above 100 µM. Also, the half-inhibitory concentration (IC50) in experiment [5] is above 100 µM; in experiment [9], 0.48 µM; in experiment [7], 0.2 µM.

Take `CN(C)N(C)C(=O)CCC(=O)O`: the IC50 against Egl nine homolog 1 is above 100 µM; in experiment [8] it was 3.7 µM; in experiment [1], above 100 µM; in experiment [2], above 100 µM; in [3], above 100 µM; in [4], above 100 µM. The results for the concentration for half-maximal inhibition (IC50) in experiment [5], in experiment [9] and in [7] were above 100 µM, 11.5 µM and above 100 µM, respectively.

Consider `CC(C)NC(=O)CCC(=O)O`, for which the IC50 (at Egl nine homolog 1; in experiment [8]; in experiment [1]; in experiment [2]; in [3]; in experiment [4]) was above 100 µM each time. Also, the IC50 in [5], in experiment [9] and in [7] was above 100 µM in each case.

With `CN(C)OC(=O)CCC(=O)O`, the IC50 against Egl nine homolog 1 is 6.3 µM; in experiment [8] it was 9.1 µM; in [1], above 100 µM; in [2], 42 µM; in experiment [3] it was above 100 µM; in experiment [4] it was 41.7 µM. For the same compound, the figures for the IC50 in experiment [5], in experiment [9] and in experiment [7] were above 100 µM, 6.9 µM and above 100 µM, respectively.

Take `CN(C)NC(=O)CCC(=O)NN(C)C`: the IC50 (on Egl nine homolog 1; in experiment [8]; in experiment [1]; in experiment [2]; in experiment [3]; in experiment [4]) was above 100 µM throughout. Further, the half-maximal inhibitory concentration (IC50) is above 100 µM in [5], 117 µM in experiment [9] and above 100 µM in [7].

Take `O=C(O)CCC(=O)NO`: the IC50 against Egl nine homolog 1 was 19.6 µM; in experiment [8], 0.43 µM; in [1] it was above 100 µM; in experiment [2], 1.9 µM; in [3], 3 µM; in experiment [4], 1.1 µM. Besides, the values for the IC50 in experiment [5], in [9] and in experiment [7] were above 100 µM, 1.7 µM and 0.4 µM, respectively.

As for `CC(=O)CC(=O)CCC(=O)O` [SUCCINYLACETONE], the IC50 on Egl nine homolog 1 is above 100 µM; in [8] it was 0.57 µM; in experiment [1], above 100 µM; in experiment [2], 4.5 µM; in experiment [3], 12.7 µM; in experiment [4] it was 16.5 µM. For the same compound, the IC50 is above 100 µM in [5], 2.3 µM in experiment [9] and 23.9 µM in experiment [7].
